Test [1] concerns Serine/threonine-protein kinase B-raf (Homo sapiens), P15056 [V600E]. The test is described as follows: Inhibition of BRAF V600E mutant (unknown origin) at 10 uM using Ser/Thr 03 as substrate after 1 hr in presence of ATP by Z'-LYTE assay relative to control. Put shortly:
(§1)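 Run by a commercial kinase profiling service at 100 µM ATP. Single-point screening was followed by 5-point titration (1 nM, 10 nM, 100 nM, 1 µM, 10 µM) for IC50.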

For another test, the system named is LOX IMVI. The test is described as follows: cells. Format: functional, cell-based. Conditions: Homo sapiens, 24 h.
Test [2] concerns the target Mitogen-activated protein kinase 14 (Homo sapiens, UniProt Q16539). The test is described as follows: Inhibition of p38 alpha (unknown origin) at 10 uM using Ser/Thr 15 as substrate incubated for 1 hr in presence of ATP by Z'-Lyte assay relative to control. The essentials: as §1

Experimental findings from ChEMBL document CHEMBL4732217, “Design, synthesis, biological evaluation, and docking studies of novel (imidazol-5-yl)pyrimidine-based derivatives as dual BRAF/p38α inhibitors” (Eur J Med Chem, 2021) are described below.

What is called inhibition is the share of the control response that was lost under treatment. In general, IC50 refers to the concentration that inhibits the measured activity by half. A higher IC50 goes with lower potency.

Sequence of Serine/threonine-protein kinase B-raf (Homo sapiens), P15056 [V600E] (P15056 whole entry V600E): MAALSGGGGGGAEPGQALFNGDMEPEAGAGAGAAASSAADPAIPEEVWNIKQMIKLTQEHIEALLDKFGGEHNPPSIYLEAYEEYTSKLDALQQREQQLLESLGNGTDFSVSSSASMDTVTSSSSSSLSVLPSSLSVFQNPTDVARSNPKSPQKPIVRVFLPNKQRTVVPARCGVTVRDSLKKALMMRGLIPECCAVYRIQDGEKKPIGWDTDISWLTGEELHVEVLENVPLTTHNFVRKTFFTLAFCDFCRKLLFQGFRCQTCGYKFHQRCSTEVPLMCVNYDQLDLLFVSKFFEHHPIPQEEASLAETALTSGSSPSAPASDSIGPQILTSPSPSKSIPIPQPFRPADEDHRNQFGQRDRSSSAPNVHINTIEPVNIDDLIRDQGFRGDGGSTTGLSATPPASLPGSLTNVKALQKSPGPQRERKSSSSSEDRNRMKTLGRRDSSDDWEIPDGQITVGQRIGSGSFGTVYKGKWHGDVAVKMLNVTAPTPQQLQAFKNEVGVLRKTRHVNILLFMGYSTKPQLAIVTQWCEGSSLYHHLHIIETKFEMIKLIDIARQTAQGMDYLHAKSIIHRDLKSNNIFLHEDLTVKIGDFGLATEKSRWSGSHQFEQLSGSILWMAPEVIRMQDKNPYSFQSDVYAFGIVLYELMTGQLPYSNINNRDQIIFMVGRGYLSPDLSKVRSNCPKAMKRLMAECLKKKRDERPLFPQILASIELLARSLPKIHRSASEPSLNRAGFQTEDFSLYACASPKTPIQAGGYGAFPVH
Sequence of Mitogen-activated protein kinase 14 (Q16539 whole entry): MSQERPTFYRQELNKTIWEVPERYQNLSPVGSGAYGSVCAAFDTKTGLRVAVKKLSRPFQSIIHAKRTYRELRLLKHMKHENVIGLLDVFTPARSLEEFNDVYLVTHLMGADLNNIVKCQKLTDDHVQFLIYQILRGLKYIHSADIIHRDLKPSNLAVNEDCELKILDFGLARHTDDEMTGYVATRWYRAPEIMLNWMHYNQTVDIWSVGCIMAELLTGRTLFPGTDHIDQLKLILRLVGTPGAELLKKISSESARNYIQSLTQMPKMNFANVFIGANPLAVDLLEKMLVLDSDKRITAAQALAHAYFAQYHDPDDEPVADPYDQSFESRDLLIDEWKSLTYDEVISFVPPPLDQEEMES

Consider `COc1cc(-c2nc(-c3ccccc3)[nH]c2-c2ccnc(NCCCNS(=O)(=O)c3ccccc3)n2)ccc1F`, for which the inhibition in test [1] is 77.3%; in test [2], 83.5%. Further, the IC50 in the test with LOX IMVI worked out at 4.52 µM.

Regarding `COc1cc(-c2nc(-c3ccccc3)[nH]c2-c2ccnc(NCCCNS(=O)(=O)c3ccc(C(F)(F)F)cc3)n2)ccc1F`, the inhibition amounted to 42.4% in test [1] and 48.6% in test [2]. Also, in the test on LOX IMVI, half-maximal inhibition (IC50) was put at 75.2 µM.

On to `COc1cc(-c2nc(-c3ccccc3)[nH]c2-c2ccnc(NCCCNS(=O)(=O)c3ccc(Br)cc3)n2)ccc1F`, for which the inhibition in test [1] amounted to 81.5%; in test [2], 73.4%. The half-maximal inhibitory concentration (IC50) in the test with LOX IMVI was determined as 33.9 µM.

For the compound `O=S(=O)(NCCCNc1nccc(-c2[nH]c(-c3ccccc3)nc2-c2ccc(F)c(O)c2)n1)c1ccc(F)cc1`, the inhibition in test [1] turned out to be 97%; in test [2] it was 91.4%. Besides, in the test with LOX IMVI, the midpoint of inhibition, the IC50, lay at 19.2 µM.

On to `COc1cc(-c2nc(-c3ccccc3)[nH]c2-c2ccnc(NCCCNS(=O)(=O)c3ccccc3)n2)ccc1Cl`, for which the figures for the inhibition in test [1] and in test [2] were 80% and 58.6%, respectively. The IC50 in the test with LOX IMVI stood at 7.47 µM.

As to `COc1ccc(S(=O)(=O)NCCCNc2nccc(-c3[nH]c(-c4ccccc4)nc3-c3ccc(F)c(OC)c3)n2)cc1`, the inhibition was determined as 89.1% in test [1] and 88.5% in test [2]. It took 6.13 µM to reach half-maximal inhibition with LOX IMVI (IC50).

Take `COc1cc(-c2nc(-c3ccccc3)[nH]c2-c2ccnc(NCCCNS(=O)(=O)c3cccc(F)c3)n2)ccc1Cl`: the inhibition is 84.9% in test [1] and 58.3% in test [2]. The compound also displayed an IC50 with LOX IMVI of 5.11 µM.

For the compound `COc1cc(-c2nc(-c3ccccc3)[nH]c2-c2ccnc(NCCCNS(=O)(=O)c3ccc(Br)cc3)n2)ccc1Cl`, the inhibition in test [1] amounted to 88.3%; in test [2], 30%. Besides, in the test with LOX IMVI, the IC50 worked out at 23.7 µM.

As for `COc1cc(-c2nc(-c3ccccc3)[nH]c2-c2ccnc(NCCCNS(=O)(=O)c3ccc(F)cc3)n2)ccc1Cl`, the inhibition was found to be 81% in test [1] and 62.1% in test [2]. The compound also had an IC50 in the test with LOX IMVI of 4.53 µM.

Regarding `O=S(=O)(NCCCNc1nccc(-c2[nH]c(-c3ccccc3)nc2-c2ccc(Cl)c(O)c2)n1)c1ccc(C(F)(F)F)cc1`, the inhibition in test [1] stood at 99.2%; in test [2] it was 54.3%. Besides, the IC50 with LOX IMVI was found to be 10.1 µM.

For `O=S(=O)(NCCCNc1nccc(-c2[nH]c(-c3ccccc3)nc2-c2ccc(Cl)c(O)c2)n1)c1ccc(Cl)cc1`, the inhibition in test [1] worked out at 99.7%; in test [2], 70.8%. For the same compound, the IC50 with LOX IMVI turned out to be 61.3 µM.

In the case of `O=S(=O)(NCCCNc1nccc(-c2[nH]c(-c3ccccc3)nc2-c2ccc(Cl)c(O)c2)n1)c1cccc2ccccc12`, the figures for the inhibition in test [1] and in test [2] were 96.2% and 51.1%, respectively. Also, the IC50 in the test on LOX IMVI came to 7.72 µM.

On to `COc1cc(-c2nc(-c3ccccc3)[nH]c2-c2ccnc(NCCCNS(=O)(=O)c3ccc(Cl)cc3)n2)ccc1F`, for which the inhibition in test [1] worked out at 79.2%; in test [2], 72.8%. The IC50 with LOX IMVI was 83.1 µM.

With `O=S(=O)(NCCCNc1nccc(-c2[nH]c(-c3ccccc3)nc2-c2ccc(F)c(O)c2)n1)c1cccc2ccccc12`, the inhibition was found to be 99.8% in test [1] and 79.8% in test [2]. Moreover, in the test on LOX IMVI, half-maximal inhibition (IC50) was put at 3.71 µM.

`COc1cc(-c2nc(-c3ccccc3)[nH]c2-c2ccnc(NCCCNS(=O)(=O)c3ccc(C)cc3)n2)ccc1F`: the inhibition amounted to 82.4% in test [1] and 79.4% in test [2]. The IC50 with LOX IMVI was 2.59 µM.

Consider `COc1cc(-c2nc(-c3ccccc3)[nH]c2-c2ccnc(NCCCNS(=O)(=O)c3ccc(Cl)cc3)n2)ccc1Cl`, for which the results for the inhibition in test [1] and in test [2] were 85.1% and 52.1%, respectively. Also, the midpoint of inhibition with LOX IMVI, the IC50, lay at 60.9 µM.

Consider `COc1cc(-c2nc(-c3ccccc3)[nH]c2-c2ccnc(NCCCNS(=O)(=O)c3ccc(F)cc3)n2)ccc1F`, for which the values for the inhibition in test [1] and in test [2] were 80.1% and 84.1%, respectively. In the test on LOX IMVI, this compound showed an IC50 of 3.96 µM.

For the compound `COc1cc(-c2nc(-c3ccccc3)[nH]c2-c2ccnc(NCCCNS(=O)(=O)c3cccc4ccccc34)n2)ccc1F`, the inhibition in test [1] is 81%; in test [2], 44.4%. Besides, the IC50 in the test with LOX IMVI came to 14.9 µM.
